The text below walks through data of ChEMBL document CHEMBL6074625, “Thiazolidine-2,4-dione hybrids as dual alpha-amylase and alpha-glucosidase inhibitors: design, synthesis, in vitro and in vivo anti-diabetic evaluation” (RSC Med Chem, 2024).

For data set [1], the target named is alpha-glucosidase (Saccharomyces cerevisiae). The experiment in a line: Inhibition of Saccharomyces cerevisiae alpha-glucosidase using 4-nitrophenyl-alpha-D-glucopyranoside as substrate incubated with compound for 15 to 20 min by absorbance based analysis.
For data set [2], the system named is PANC-1. The data set can be described thus: Cytotoxicity against human PANC-1 cells assessed as inhibition of cell viability at upto 100 uM incubated for 24 hrs by MTT assay. Format: toxicity, cell-based. Conditions: panc-1, 24 h. Summed up:
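PANC-1 cells seeded at 9 × 10³ per well, triplicate, 24 h at 37 °C, 5% CO₂. Treated with 5, 10, 20, 40, 60, 80 and 100 μM for another day. MTT (5 mg mL⁻¹ stock) 3 h at 37 °C, plates centrifuged, formazan dissolved in DMSO 30 min dark, A570. Viability compared by one-way ANOVA with Tukey test.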
On the technique in general: Formazan colour is commonly taken as a measure of viable cells.

The test system of data set [3] is PANC-1. The data set can be described thus: Antioxidant activity in human PANC-1 cells assessed as decrease in high glucose induced ROS production by measuring minimum fractional index at 5 uM incubated for 24 hrs by DCFDA-staining based flow cytometry analysis. Format: functional. In outline:
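PANC-1 cells (1 × 10⁵/well) grown 24 h at 37 °C, 5% CO₂, then pre-treated 1 h with 5 μM compound. Exposed to glucose (stated 10 μM) for 23 h. Stained with 10 μM DCFH-DA for 30 min at 37 °C, rinsed, and ROS read by flow cytometry as DCFDA/FITC mean fluorescence intensity.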

Data set [4] can be described thus: Inhibition of porcine pancreatic alpha-amylase using starch as substrate preincubated for 10 min followed by substrate addition and measured after 20 min by absorbance based analysis. On the set-up: species or system Sus scrofa. In outline:
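Porcine α-amylase (1 U mL⁻¹) pre-incubated with compound 10 min at 25 °C in phosphate buffer pH 6.8. 1% starch added, then 15 min at 37.5 ± 2 °C. Quenched with DNS reagent, heated 70 °C 20 min, diluted with buffer, A540 read, in triplicate. Final concentrations 100–1 μM from DMSO dilutions; IC50 from a linear fit of % inhibition at y = 50.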

Data set [5] concerns PANC-1. The experiment in a line: Anti-diabetic activity against high glucose induced human PANC-1 cells assessed as decrease in glucose induced alpha-glucosidase expression by measuring by measuring minimum fractional index at 5 uM incubated for 23 hrs and measured after 24 hrs by flow cytometric analysis (reference value: 4361 +/- 257.83). Format: functional.
The subject of data set [6] is PANC-1. The experiment in a line: Anti-diabetic activity against high glucose induced human PANC-1 cells assessed as decrease in glucose induced alpha-amylase expression by measuring by measuring minimum fractional index at 5 uM incubated for 23 hrs and measured after 24 hrs by flow cytometric analysis (reference value: 2887 +/- 95.87). Format: functional. On the technique in general: A flow cytometer gives signals particle by particle.

Data set [7] is described as follows: Toxicity against STZ-induced diabetic Wistar rat model assessed as body weight loss in presence of pioglitazone at 10 mg/kg, po measured on day 14. It counts as organism-based. Conditions: in vivo.
Data set [8] is described as follows: Toxicity against STZ-induced diabetic Wistar rat model assessed as body weight loss at 10 mg/kg, po measured on day 14. It counts as organism-based. Conditions: in vivo, 336 h, time 14 day. Summed up:
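STZ given on day 1; oral treatment started day 14, with vehicle 0.5% CMC in controls. Six groups: normal, vehicle, STZ, STZ + two test compounds, STZ + pioglitazone. Blood glucose (tail puncture, glucometer) and body weight recorded on days 1, 4, 14 and 35. One-way ANOVA.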

In data set [9] the test system is Rattus norvegicus. The experiment in a line: Antioxidant activity in fasted STZ-induced diabetic Wistar rat model assessed as increase in high glucose induced ROS production in pancreas by measuring minimum fractional index at 10 mg/kg, po administration for 21 days. It counts as functional. The conditions noted are these: time 21 day. Summed up: (§1)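 Rat pancreas mashed through a 70 μm strainer in FACS buffer. Processed by centrifugation (300 × g and 800 × g, 21 °C), 42% Percoll and 5 min RBC lysis. Cells washed, stained with DCFH-DA, and ROS read on a flow cytometer.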

The subject of data set [10] is Rattus norvegicus. The data set can be described thus: Antioxidant activity in fasted STZ-induced diabetic Wistar rat model assessed as decrease in high glucose induced ROS production in pancreas by measuring minimum fractional index at 10 mg/kg, po administration for 21 days in presence of pioglitazone days and measured on day 35. The conditions noted are these: time 21 day. Format: functional. Summed up: as §1

For data set [11], the species on record is Rattus norvegicus. The data set can be described thus: Anti-diabetic activity in high glucose induced alpha-amylase expression in fasted STZ-induced diabetic Wistar rat model assessed as alpha- glucosidase level in pancreas by measuring minimum fractional index in presence of pioglitazone incubated for 23 hrs and measured after 24 hrs by flow cytometric analysis (reference value: 3063 +/- 149.2). Format: functional.

The species named for data set [12] is Rattus norvegicus. The data set can be described thus: Anti-diabetic activity in high glucose induced alpha-amylase expression in fasted STZ-induced diabetic Wistar rat model assessed as alpha-amylase level in pancreas by measuring minimum fractional index in presence of pioglitazone incubated for 23 hrs and measured after 24 hrs by flow cytometric analysis (reference value: 2590 + 199.74). Format: functional.

Structures are written as SMILES.

Regarding `CCOc1cc(/C=C2\SC(=O)N(Cc3cccc([N+](=O)[O-])c3)C2=O)ccc1OCc1ccc(C)cc1`, the IC50 in data set [1] stood at 20.31 µM; in [4], 54.2 µM. Moreover, in the data set with PANC-1 [2], the Activity result was “Non-toxic”. Also, the Activity_index with PANC-1 [3] amounted to 230.

For the molecule `O=C1/C(=C2/SC(=O)N(Cc3cccc([N+](=O)[O-])c3)C2=O)Nc2ccccc21`, the IC50 in data set [1] was 58.44 µM; in data set [4] it was 44 µM. In the data set with PANC-1 [2], the Activity entry was “Non-toxic”. In addition, in the data set with PANC-1 [3], the Activity_index is on record as 3041.

Turning to `CCOc1cc(/C=C2\SC(=O)N(Cc3cccc([N+](=O)[O-])c3)C2=O)ccc1OCc1ccc([N+](=O)[O-])cc1`, the values for the IC50 in data set [1] and in data set [4] were 38.33 µM and 93.5 µM, respectively. Besides, the Activity result with PANC-1 [2] is given as “Non-toxic”. The Activity_index in the data set with PANC-1 [3] is given as 676.

`CCOc1cc(/C=C2\SC(=O)N(Cc3cccc([N+](=O)[O-])c3)C2=O)ccc1OCc1ccc(F)cc1`: the IC50 in [1] is 46.51 µM; in data set [4], 60.1 µM. In the data set with PANC-1 [2], the Activity result is given as “Non-toxic”. Also, the Activity_index with PANC-1 [3] amounted to 2438.

On to `CCOc1cc(/C=C2\SC(=O)N(Cc3cccc([N+](=O)[O-])c3)C2=O)ccc1OS(=O)(=O)c1ccc(C)cc1`, for which the IC50 amounted to 42.24 µM in data set [1] and 48.7 µM in data set [4]. In addition, the Activity entry in the data set with PANC-1 [2] was “Non-toxic”. For the same molecule, the Activity_index in the data set on PANC-1 [3] is listed as 957.

`CCOc1cc(/C=C2\SC(=O)N(Cc3cccc([N+](=O)[O-])c3)C2=O)ccc1OCc1cccc([N+](=O)[O-])c1`: the figures for the half-inhibitory concentration (IC50) in [1] and in [4] were 99.1 µM and 64.8 µM, respectively. Also, the Activity result with PANC-1 [2] is recorded as “Non-toxic”. Moreover, the Activity_index with PANC-1 [3] is on record as 4225.

`C[C@H]1O[C@H](O[C@H]2[C@H](O)[C@@H](O)[C@@H](O[C@H]3[C@H](O)[C@@H](O)C(O)O[C@@H]3CO)O[C@@H]2CO)[C@H](O)[C@@H](O)[C@@H]1N[C@H]1C=C(CO)[C@@H](O)[C@H](O)[C@H]1O` (some centres undefined) [ACARBOSE]: the Activity index with PANC-1 [5] came out at 170; in the data set on PANC-1 [6] it was 114. Moreover, the Activity_index with PANC-1 [3] is 149.

As for `CCOc1cc(/C=C2\SC(=O)N(Cc3cccc([N+](=O)[O-])c3)C2=O)ccc1OCc1ccccc1`, the IC50 came to 31.2 µM in [1] and 55.6 µM in data set [4]. Moreover, in the data set with PANC-1 [2], the Activity entry is reported as “Non-toxic”. Besides, the Activity_index with PANC-1 [3] is 898.

On to `CN(N=O)C(=O)N[C@@H]1[C@@H](O)[C@H](O)[C@@H](CO)O[C@@H]1O` [STREPTOZOSIN], for which the Activity entry in data set [7] and in data set [8] was “Toxic” each time. The Activity_index in the data set with Rattus norvegicus [9] is 3762; in the data set on Rattus norvegicus [10], 221; in the data set listed under Rattus norvegicus [11], 720; in the data set listed under Rattus norvegicus [12], 230.

Consider `O=C1/C(=C2/SC(=O)N(Cc3cccc([N+](=O)[O-])c3)C2=O)Nc2ccc(Cl)cc21`, for which the IC50 turned out to be 53.18 µM in data set [1] and 50.8 µM in [4]. Besides, in the data set with PANC-1 [2], the Activity entry is reported as “Non-toxic”. Moreover, the Activity_index with PANC-1 [3] turned out to be 3063.

Consider `CCOc1cc(/C=C2\SC(=O)N(Cc3cccc([N+](=O)[O-])c3)C2=O)ccc1OCc1ccc(Cl)cc1`, for which the IC50 in data set [1] came out at 96.15 µM; in [4] it was 126 µM. In addition, the Activity result in the data set with PANC-1 [2] was “Non-toxic”. For the same molecule, the Activity_index with PANC-1 [3] is given as 4225.

In the case of `O=C1/C(=C2/SC(=O)N(Cc3cccc([N+](=O)[O-])c3)C2=O)Nc2ccc(Br)cc21`, the IC50 turned out to be 68.76 µM in [1] and 61 µM in [4]. Further, the Activity result in the data set with PANC-1 [2] was “Non-toxic”. Moreover, the Activity_index in the data set on PANC-1 [3] came to 2982.

As usually defined, the IC50 is the point on the concentration scale where inhibition reaches its midpoint.
